Measured values as given in ChEMBL document CHEMBL4411261, “Down-Regulation of the Androgen Receptor by G-Quadruplex Ligands Sensitizes Castration-Resistant Prostate Cancer Cells to Enzalutamide” (J Med Chem, 2018).
Activity calls are given as the source filed them. No cut-off for these calls is given here.

Legend:
[1] = Stabilization of 5'-FAM/3'-TAMRA labelled CTATAGCGCGCTATAG dsDNA (unknown origin) assessed as change in melting temperature t1/2 at 1 uM after 16 hrs in presence of 100 mM K+ by FRET assay
Outline: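 FRET melting: FAM/TAMRA dual-labelled oligos (0.25 μM) folded in 10 mM lithium cacodylate pH 7.4 with 100 mM KCl (95 °C 5 min, cooled 4 h); ligand added at 1 μM final, 16 h room temperature. FAM emission followed 30−95 °C at 1 °C/min; curves normalized 0 to 1, T1/2 at 0.5 fraction.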

[2] = tested on: Quadruplex DNA; assay: Binding affinity to 5'-Biotinylated-AR1 G-quadruplex oligonucleotide (unknown origin) by SPR analysis relative to control; format: nucleic-acid assay
[3] = tested on: CWR22R; assay: Cytotoxicity against human 22Rv1 cells expressing full length androgen receptor H875Y point mutant assessed as reduction in cell viability after 48 hrs by MTS assay; format: functional, cell-based; conditions: 22Rv1, 48 h
Outline: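 Cells kept in RPMI-1640 with 10% fetal calf serum, 37 °C, 5% CO2. Seeded, after 24 h treated with 0.0001, 0.001, 0.01, 0.1, 1 and 10 μM compound (DMSO stocks freshly diluted in medium) for 48 h. MTS added 4 h, absorbance 490 nm; IC50 from curves of % viability inhibition versus DMSO-treated cells against log concentration.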

[4] = tested on: Quadruplex DNA; assay: Stabilization of AR G-quadruplex oligonucleotide in human 22Rv1 cells assessed as reduction in AR-FL protein level at IC50 after 48 hrs by Western immunoblot assay; format: cell-based
[5] = tested on: Quadruplex DNA; assay: Stabilization of AR G-quadruplex oligonucleotide in human 22Rv1 cells assessed as down-regulation of KLK3 mRNA expression at IC50 after 6 to 72 hrs by RT-PCR analysis; format: cell-based
Outline: (§1)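 Transcripts quantified by TaqMan real-time PCR with RNaseP as normalizer; relative quantity versus untreated cells by the 2−ΔΔCt method. Panel genes measured with a 92-gene cancer-mechanism TaqMan array.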

[6] = tested on: Quadruplex DNA; assay: Stabilization of AR G-quadruplex oligonucleotide in human LNCAP cells assessed as reduction in AR mRNA expression at IC50 after 48 hrs by RT-PCR analysis; format: cell-based
Outline: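 Cells grown in RPMI-1640 with 10% fetal calf serum, 37 °C, 5% CO2, treated at an equitoxic concentration. Transcripts quantified by TaqMan real-time RT-PCR, normalized to RNaseP, expressed as relative quantity versus untreated cells (calibrator) by the 2−ΔΔCt method.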

[7] = Stabilization of AGTGAGAGTGAGAGAGAGAGTGAGAGTGAGAGTGA ssDNA (unknown origin) assessed as change in melting temperature at 16 uM after 16 hrs in presence of 100 mM K+ by CD spectra analysis
Outline: (§2)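 CD: oligos at 4 μM final in 10 mM lithium cacodylate pH 7.4, 100 mM KCl, annealed 95 °C 5 min then 4 h room temperature; duplex from equimolar strands. Ligand 16 μM final, 16 h room temperature. Spectra 230−320 nm, 5 mm cell, two scans averaged at 20 °C, buffer-subtracted; melting from spectra 20−90 °C in 5 °C steps.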

[8] = Stabilization of AGTGAGAGTGAGAGAGAGAGTGAGAGTGAGAGTGA/TCACTCTCACTCTCACTCTCTCTCTCACTCTCACT dsDNA (unknown origin) assessed as assessed as effect on conformational change at 16 uM after 16 hrs in presence of 100 mM K+ by CD spectra analysis; outline: as §2
[9] = tested on: Quadruplex DNA; assay: (§3) Stabilization of AR1 template G-quadruplex DNA (unknown origin) assessed as inhibition of polymerase progression at G4 site by measuring reduction in full length amplified product using GGCAAAAAGCAGCTGCTTATATGCAG as primer at 12.5 to 200 nM after 30 mins in presence of 5'-end labeled [gamma32P]ATP by phosphorimaging based taq polymerase stop assay; format: nucleic-acid assay
Outline: (§4)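 Primer 5′-labeled with [γ-32P]ATP by T4 polynucleotide kinase, 37 °C, 30 min. Labeled primer (72 nM final) annealed to template (36 nM final) in 10 mM lithium cacodylate pH 7.4, with or without 10 mM KCl, by heating at 95 °C for 5 min then slow cooling.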

[10] = as §3, with “TTTTTAGTGAGAGTGAGAGAGAGAGTGAGAGTGAGAGTGATTTTTCTGCATATAAGCAGCTGCTTTTTGCC” for “AR1 template G-quadruplex”; outline: as §4
[11] = tested on: Quadruplex DNA; assay: Stabilization of AR G-quadruplex oligonucleotide in human PC3 cells assessed as up-regulation of WNT1 mRNA expression at IC50 after 48 hrs by RT-PCR analysis; format: cell-based
Outline: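 PC-3 cells (RPMI-1640, 10% fetal calf serum) exposed at an equitoxic concentration. Expression of 92 cancer-mechanism genes measured on TaqMan Arrays. Change versus untreated cells computed by 2−ΔΔCt, with RNaseP as normalizer.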

[12] = tested on: CWR22R; assay: Synergistic cytotoxicity against human 22Rv1 cells expressing full length androgen receptor H875Y point mutant assessed as combination index for reduction in cell viability measured at ED50 Enzalutamide at 0.001 to 0.1 uM after 72 hrs by MTS assay based Chou and Talay's plot analysis; format: functional
Outline: (§5)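 Cells in RPMI-1640 with 10% fetal calf serum were exposed to ligand (0.001−0.1 μM) plus enzalutamide (0.5−50 μM) at a fixed ratio, five concentrations, for 72 h at 37 °C, 5% CO2. Viability read by MTS absorbance at 490 nm after 4 h. Combination index computed at ED50 and ED75 by the Chou–Talalay method.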

[13] = tested on: Quadruplex DNA; assay: Stabilization of AR G-quadruplex oligonucleotide in human 22Rv1 cells assessed as reduction in cyclin D1 protein level at IC50 after 48 hrs by Western immunoblot assay; format: cell-based
[14] = tested on: CWR22R; assay: Effect on JUN mRNA expression in human 22Rv1 cells at IC50 after 48 hrs by RT-PCR analysis; format: functional, cell-based; outline: as §1
[15] = tested on: PC-3; assay: Effect on c-MYC mRNA expression in human PC3 cells at IC50 after 48 hrs by RT-PCR analysis; format: functional, cell-based; outline: as §1
[16] = tested on: DU-145; assay: Effect on JUN mRNA expression in human DU145 cells at IC50 after 48 hrs by RT-PCR analysis; format: functional, cell-based; outline: as §1
[17] = tested on: CWR22R; assay: Synergistic cytotoxicity against human 22Rv1 cells expressing full length androgen receptor H875Y point mutant assessed as ED50 for Enzalutamide at 0.001 to 0.1 uM after 72 hrs by MTS assay; format: functional; conditions: 22Rv1, 72 h, read-out: ED50 (the source's name); outline: as §5
[18] = tested on: Quadruplex DNA; assay: Stabilization of AR G-quadruplex oligonucleotide in human 22Rv1 cells assessed as regulation of AKT1 mRNA expression at IC50 after 48 hrs by RT-PCR analysis; format: cell-based; outline: as §1
[19] = tested on: PC-3; assay: Synergistic cytotoxicity against human PC3 cells assessed as ED75 for Enzalutamide at 0.001 to 0.1 uM after 72 hrs by MTS assay
[20] = tested on: PC-3; assay: Synergistic cytotoxicity against human PC3 cells assessed as combination index for reduction in cell viability measured at ED50 Enzalutamide at 0.001 to 0.1 uM after 72 hrs by MTS assay based Chou and Talay's plot analysis

Work on CN(C)CCCn1c(=O)c2ccc3c(=O)n(CCCN(C)C)c(=O)c4c5[nH]c6ccccc6[nH]c5c(c1=O)c2c34.Cl.Cl yielded a ΔTm [1] of 1 °C, an RBA [2] of 100% and an IC50 [3] of 0.01 µM. For the same molecule, the Activity [4] was “Active”, the Activity [5] was “Active” and the Activity [6] was “Active”. The ΔTm [7] was 4.7 °C, the Activity [8] was “inactive” and the inhibition [9] was “Active”. For the same molecule, the inhibition [10] was “inactive”, the Activity [11] was “Active” and the CI [12] was less than 1. For the same molecule, the Activity [13] was “Active”, the Activity [14] was “inactive” and the Activity [15] was “inactive”. For the same molecule, the Activity [16] was “inactive”, the EC50 [17] was 0.29 µM and the Activity [18] was “Active”. For the same molecule, the ED75 [19] was 21.1 µM and the CI [20] was greater than 1.
